This is an account of results in ChEMBL document CHEMBL1799976, “Neurosteroid analogues. 15. A comparative study of the anesthetic and GABAergic actions of alphaxalone, Δ16-alphaxalone and their corresponding 17-carbonitrile analogues” (Bioorg Med Chem Lett, 2010).

Assay [1] concerns Xenopus laevis. Description: Anesthetic effect on prelimb-bud stage of Xenopus laevis tadpole assessed as loss of swimming reflex. The assay is classed as functional, organism-based. An outline of the steps:
(§1)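 Behavioural reflex end points in tadpoles, with 10 animals at each of five or more concentrations. The highest concentration tested was 10 μM, and "none" means no reflex was lost at that level. EC50 was taken for each reflex, with error given as standard error of the mean.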

Assay [2] relates to Xenopus laevis. Kind of assay: Anesthetic effect on prelimb-bud stage of Xenopus laevis tadpole assessed as loss of righting reflex. It counts as functional, organism-based. An outline of the steps:
as §1

The test system of assay [3] is Xenopus laevis. Description: Anesthetic effect on prelimb-bud stage of Xenopus laevis tadpole assessed as loss of swimming reflex at 10 uM. The assay is classed as functional, organism-based. An outline of the steps: (§2)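 Swimming-reflex scoring in tadpoles at single bath concentrations of 3 μM and 10 μM. Results are reported as whether the tadpoles kept or lost the reflex at each concentration.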

Assay [4] has as its system Oocyte. Description: Modulation of rat GABA-A alpha1beta2gamma2L receptor expressed in Xenopus oocytes assessed as increase of GABA-induced chloride current at 1 uM by two electrode voltage-clamp method relative to control. It counts as cell-based. An outline of the steps:
(§3)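 Two-electrode recording of GABA currents in Xenopus oocytes expressing rat α1β2γ2L GABA-A receptors. The control current was evoked with 2 μM GABA, then compound was co-applied at 0.1, 1 or 10 μM. Each value is the current with compound divided by the current without it, from at least four oocytes (SEM, N ≥ 4).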
(Two-electrode voltage clamp holds a large cell at a set potential and records current.)

Assay [5] has as its system Oocyte. Description: Modulation of rat GABA-A alpha1beta2gamma2L receptor expressed in Xenopus oocytes assessed as increase of GABA-induced chloride current at 10 uM by two electrode voltage-clamp method relative to control. The assay is classed as cell-based. An outline of the steps: as §3
Assay [6] relates to Xenopus laevis. Kind of assay: Anesthetic effect on prelimb-bud stage of Xenopus laevis tadpole assessed as loss of swimming reflex at 3 uM. It counts as functional, organism-based. An outline of the steps: as §2
The test system of assay [7] is Oocyte. Kind of assay: Modulation of rat GABA-A alpha1beta2gamma2L receptor expressed in Xenopus oocytes assessed as increase of GABA-induced chloride current at 0.1 uM by two electrode voltage-clamp method relative to control. The assay is classed as cell-based. An outline of the steps: as §3
The test system of assay [8] is Oocyte. Description: Modulation of rat GABA-A alpha1beta2gamma2L receptor expressed in Xenopus oocytes assessed as increase of chloride current at 10 uM by two electrode voltage-clamp method relative to GABA. It counts as cell-based. An outline of the steps: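 Direct gating test on oocytes expressing rat α1β2γ2L GABA-A receptors. Compound was applied alone at 10 μM with no GABA. The current is expressed as compound-only current divided by the current to 2 μM GABA, from at least four oocytes (SEM).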

Assay [9] in a line: Displacement of [35S]TBPS from GABA-A receptor picrotoxin binding site in rat brain cortical membranes after 2 hrs by scintillation counting. The assay is classed as cell membranes, Membrane.
In assay [10] the test system is Oocyte. Kind of assay: Modulation of rat GABA-A alpha1beta2gamma2L receptor expressed in Xenopus oocytes assessed as increase of GABA-induced chloride current by two electrode voltage-clamp method relative to control. The assay is classed as cell-based. An outline of the steps: as §3

Calls of active or inactive are those of the source. The rule behind the calls is not given here.

A word on the EC50: it is the midpoint of the concentration-response curve. Usually IC50 stands for the concentration that gives 50% inhibition. Lower therefore signals higher potency. Take `C[C@]12CC[C@@H](O)C[C@@H]1CC[C@@H]1[C@@H]2C(=O)C[C@]2(C)C(C#N)=CC[C@@H]12`: the EC50 in [1] stood at 5.48 µM; in assay [2] it was 1040 nM. Also, the result in [3] was Active. Besides, the fold change (FC) in assay [4] was found to be 4.07; in [5], 23.8; in assay [7] it was 1.49; in assay [8], 0.21. The outcome in assay [6] was inactive. For the same compound, the concentration for half-maximal inhibition (IC50) in assay [9] came to 361 nM.

In the case of `CC(=O)C1=CC[C@H]2[C@@H]3CC[C@H]4C[C@H](O)CC[C@]4(C)[C@H]3C(=O)C[C@]12C`, the EC50 in assay [2] was above 10000 nM. The outcome in [3] was inactive. Also, the fold change (FC) in assay [4] is 0.97; in assay [5], 1.87; in [7], 0.94; in [8] it was 0.08. Further, the IC50 in assay [9] was 2220 nM.

With `CC(=O)[C@H]1CC[C@H]2[C@@H]3CC[C@H]4C[C@H](O)CC[C@]4(C)[C@H]3C(=O)C[C@]12C` [ALFAXALONE], the results for the EC50 in assay [1] and in assay [2] were 5.48 µM and 1120 nM, respectively. The result in assay [3] was Active. The fold change (FC) was 4.7 in assay [4], 19.6 in assay [5], 2.91 in assay [7] and 0.11 in [8]. The Activity result in assay [10] was “Dose-dependent effect”. Besides, the outcome in [6] was inactive.

For the compound `C[C@]12CC[C@@H](O)C[C@@H]1CC[C@H]1[C@@H]3CC[C@H](C#N)[C@@]3(C)CC(=O)[C@@H]12`, the EC50 in assay [1] stood at 5.48 µM; in [2] it was 720 nM. In assay [3], the result was Active. For the same compound, the fold change (FC) amounted to 4.59 in assay [4], 21.1 in assay [5], 1.12 in [7] and 0.14 in assay [8]. Besides, the result in assay [6] was inactive. The compound also gave an IC50 in assay [9] of 190 nM.
